Assay results as given in ChEMBL document CHEMBL3600351, “Exploiting translational stalling peptides in an effort to extend azithromycin interaction within the prokaryotic ribosome nascent peptide exit tunnel” (Bioorg Med Chem, 2015).
In brackets after ≈: the same amount, converted by molar mass. Activity calls are given as the source filed them. No cut-off for these calls is given here.

Key:
[1] = system: Staphylococcus aureus; experiment: Antibacterial activity against Erm+ methicillin-resistant Staphylococcus aureus ATCC 33591 assessed as inhibition of bacterial growth after 18 hrs by liquid microdilution method; type: functional
Summary of the method: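 MRSA grown overnight at 37 °C in Nutrient broth, diluted 1:1000 in the same medium, then plated with the compounds. Growth was judged by comparing OD600 before and after 18 h at 37 °C. MIC50 was taken by liquid microdilution. Vancomycin was the positive control. Each compound was run in triplicate and standardized against an internal vehicle control.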

[2] = Inhibition of ribosome nascent peptide exit tunnel in Escherichia coli S30 extract assessed as inhibition of prokaryotic translation in presence of amino acids incubated for 20 mins by luciferase reporter gene assay
Summary of the method: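 E. coli S30 cell-free extract with all amino acids, preincubated with compound for 20 min at room temperature. Luciferase control template added, translation run 60 min at 37 °C, then stopped by 5 min on ice. Luminescence was read after luciferin addition. IC50 from nonlinear fit, triplicate, normalized to vehicle control.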

[3] = system: Staphylococcus aureus; experiment: Antibacterial activity against Staphylococcus aureus ATCC 29213 assessed as inhibition of bacterial growth after 18 hrs in presence of 50% bovine serum by liquid microdilution method; type: functional; details: ATCC 29213, 18 h
Summary of the method: (§1)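 S. aureus ATCC 29213 overnight culture (37 °C) diluted 1:1000 in 50% bovine serum/broth and run by liquid microdilution. Growth was taken from OD600 change over 18 h at 37 °C to give MIC50, in triplicate against a vehicle control. The enhancement ratio is MIC50 without serum divided by MIC50 with serum.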

[4] = system: Staphylococcus aureus; experiment: Ratio of MIC50 for Staphylococcus aureus ATCC 29213 in absence of 50% bovine serum to MIC50 for Staphylococcus aureus ATCC29213 in presence of 50% bovine serum; type: functional; summary of the method: as §1
[5] = Binding affinity to ribosome nascent peptide exit tunnel in rabbit reticulocyte extract assessed as inhibition of eukaryotic translation in presence of amino acids incubated for 20 mins by luciferase reporter gene assay; parameters: species or system Oryctolagus cuniculus
Summary of the method: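 Nuclease-treated rabbit reticulocyte lysate with all amino acids, preincubated with compound for 20 min at room temperature. Luciferase control template added, translation run 90 min at 30 °C, then stopped by 5 min on ice. Luminescence was read after luciferin addition. IC50 from nonlinear fit, triplicate, normalized to vehicle control.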

[6] = system: Escherichia coli; experiment: Antibacterial activity against Escherichia coli ATCC 27856 assessed as inhibition of bacterial growth after 18 hrs by liquid microdilution method; type: functional
Summary of the method: (§2)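 Liquid microdilution. Overnight 37 °C cultures, E. coli ATCC 27856 in LB and S. aureus ATCC 29213 in TSB, diluted 1:1000 in the same medium and exposed to compound. Growth was taken from OD600 before and after 18 h at 37 °C. MIC50 is the read-out. Triplicate, normalized to an internal vehicle control.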

[7] = system: Staphylococcus aureus; experiment: Antibacterial activity against Staphylococcus aureus ATCC 29213 assessed as inhibition of bacterial growth after 18 hrs by liquid microdilution method; type: functional; details: ATCC 29213, 18 h; summary of the method: as §2

CC[C@H]1OC(=O)[C@H](C)[C@@H](O[C@H]2C[C@@](C)(OC)[C@@H](O)[C@H](C)O2)[C@H](C)[C@@H](O[C@@H]2O[C@H](C)C[C@H](N(C)C)[C@H]2O)[C@](C)(O)C[C@@H](C)CN(Cc2ccc(-c3cn(CCN4CCc5ccccc54)nn3)cc2)[C@H](C)[C@@H](O)[C@]1(C)O
MIC50 [1]: inactive | IC50 [2]: 555 nM | MIC50 [3]: 0.78 µg/mL | Ratio [4]: 2 | IC50 [5]: > 250000 nM | MIC50 ([6]; ATCC 27856, 18 h): 64 µg/mL (≈ 61.7 µM) | MIC50 [7]: 1.56 µg/mL (≈ 1.5 µM)

CC[C@H]1OC(=O)[C@H](C)[C@@H](O[C@H]2C[C@@](C)(OC)[C@@H](O)[C@H](C)O2)[C@H](C)[C@@H](O[C@@H]2O[C@H](C)C[C@H](N(C)C)[C@H]2O)[C@](C)(O)C[C@@H](C)CN(Cc2ccc(-c3cn(CCc4c[nH]c5ccc(Cl)cc45)nn3)cc2)[C@H](C)[C@@H](O)[C@]1(C)O
MIC50 [1]: inactive | IC50 [2]: 586 nM | MIC50 [3]: 1.56 µg/mL | Ratio [4]: 1 | IC50 [5]: > 250000 nM | MIC50 [6]: inactive | MIC50 [7]: 1.56 µg/mL (≈ 1.46 µM)

CC[C@H]1OC(=O)[C@H](C)[C@@H](O[C@H]2C[C@@](C)(OC)[C@@H](O)[C@H](C)O2)[C@H](C)[C@@H](O[C@@H]2O[C@H](C)C[C@H](N(C)C)[C@H]2O)[C@](C)(O)C[C@@H](C)CN(CCCCc2cn(CCn3ccc4cc(F)ccc43)nn2)[C@H](C)[C@@H](O)[C@]1(C)O
MIC50 [1]: inactive | IC50 [2]: 646 nM | MIC50 [3]: 0.31 µg/mL | Ratio [4]: 5 | IC50 [5]: > 250000 nM | MIC50 ([6]; ATCC 27856, 18 h): 16 µg/mL (≈ 15.7 µM) | MIC50 [7]: 1.56 µg/mL (≈ 1.53 µM)

CC[C@H]1OC(=O)[C@H](C)[C@@H](O[C@H]2C[C@@](C)(OC)[C@@H](O)[C@H](C)O2)[C@H](C)[C@@H](O[C@@H]2O[C@H](C)C[C@H](N(C)C)[C@H]2O)[C@](C)(O)C[C@@H](C)CN(Cc2ccc(-c3cn(CCn4ccc5cc(Cl)ccc54)nn3)cc2)[C@H](C)[C@@H](O)[C@]1(C)O
MIC50 [1]: inactive | IC50 [2]: 1250 nM | MIC50 [3]: 1.56 µg/mL | Ratio [4]: 2 | IC50 [5]: > 250000 nM | MIC50 [6]: inactive | MIC50 [7]: 3.13 µg/mL (≈ 2.93 µM)

O=C(N[C@H](CO)[C@H](O)c1ccc([N+](=O)[O-])cc1)C(Cl)Cl [CHLORAMPHENICOL]
MIC50 ([6]; ATCC 27856, 18 h): 4 µg/mL (≈ 12.4 µM)

CC[C@H]1OC(=O)[C@H](C)[C@@H](O[C@H]2C[C@@](C)(OC)[C@@H](O)[C@H](C)O2)[C@H](C)[C@@H](O[C@@H]2O[C@H](C)C[C@H](N(C)C)[C@H]2O)[C@](C)(O)C[C@@H](C)CN(CCCCc2cn(CCn3ccc4cc(OC)ccc43)nn2)[C@H](C)[C@@H](O)[C@]1(C)O
MIC50 [1]: inactive | IC50 [2]: 238 nM | MIC50 [3]: 0.16 µg/mL | Ratio [4]: 10 | IC50 [5]: > 250000 nM | MIC50 ([6]; ATCC 27856, 18 h): 16 µg/mL (≈ 15.5 µM) | MIC50 [7]: 1.56 µg/mL (≈ 1.51 µM)

CC[C@H]1OC(=O)[C@H](C)[C@@H](O[C@H]2C[C@@](C)(OC)[C@@H](O)[C@H](C)O2)[C@H](C)[C@@H](O[C@@H]2O[C@H](C)C[C@H](N(C)C)[C@H]2O)[C@](C)(O)C[C@@H](C)CN(CCCCc2cn(CCc3c[nH]c4ccccc34)nn2)[C@H](C)[C@@H](O)[C@]1(C)O
MIC50 [1]: inactive | IC50 [2]: 540 nM | MIC50 [3]: 0.078 µg/mL | Ratio [4]: 10 | IC50 [5]: > 250000 nM | MIC50 ([6]; ATCC 27856, 18 h): 16 µg/mL (≈ 16 µM) | MIC50 [7]: 0.78 µg/mL (≈ 0.779 µM)

CC[C@H]1OC(=O)[C@H](C)[C@@H](O[C@H]2C[C@@](C)(OC)[C@@H](O)[C@H](C)O2)[C@H](C)[C@@H](O[C@@H]2O[C@H](C)C[C@H](N(C)C)[C@H]2O)[C@](C)(O)C[C@@H](C)CN(Cc2ccc(-c3cn(CCn4ccc5ccccc54)nn3)cc2)[C@H](C)[C@@H](O)[C@]1(C)O
MIC50 [1]: inactive | IC50 [2]: 197 nM | MIC50 [3]: 0.63 µg/mL | Ratio [4]: 2.5 | IC50 [5]: > 250000 nM | MIC50 ([6]; ATCC 27856, 18 h): 64 µg/mL (≈ 61.8 µM) | MIC50 [7]: 1.56 µg/mL (≈ 1.51 µM)

CC[C@H]1OC(=O)[C@H](C)[C@@H](O[C@H]2C[C@@](C)(OC)[C@@H](O)[C@H](C)O2)[C@H](C)[C@@H](O[C@@H]2O[C@H](C)C[C@H](N(C)C)[C@H]2O)[C@](C)(O)C[C@@H](C)CN(Cc2ccc(-c3cn(CCc4cn(C)c5ccccc45)nn3)cc2)[C@H](C)[C@@H](O)[C@]1(C)O
MIC50 [1]: inactive | IC50 [2]: 641 nM | MIC50 [3]: 1.56 µg/mL | Ratio [4]: 4 | IC50 [5]: > 250000 nM | MIC50 ([6]; ATCC 27856, 18 h): 128 µg/mL (≈ 122 µM) | MIC50 [7]: 6.25 µg/mL (≈ 5.96 µM)

CC[C@H]1OC(=O)[C@H](C)[C@@H](O[C@H]2C[C@@](C)(OC)[C@@H](O)[C@H](C)O2)[C@H](C)[C@@H](O[C@@H]2O[C@H](C)C[C@H](N(C)C)[C@H]2O)[C@](C)(O)C[C@@H](C)CN(Cc2ccc(-c3cn(CCc4c[nH]c5ccc(F)cc45)nn3)cc2)[C@H](C)[C@@H](O)[C@]1(C)O
MIC50 [1]: inactive | IC50 [2]: 2030 nM | MIC50 [3]: 1.56 µg/mL | Ratio [4]: 2 | IC50 [5]: > 250000 nM | MIC50 [6]: inactive | MIC50 [7]: 3.13 µg/mL (≈ 2.97 µM)

CC[C@H]1OC(=O)[C@H](C)[C@@H](O[C@H]2C[C@@](C)(OC)[C@@H](O)[C@H](C)O2)[C@H](C)[C@@H](O[C@@H]2O[C@H](C)C[C@H](N(C)C)[C@H]2O)[C@](C)(O)C[C@@H](C)CN(CCCCc2cn(CCN3CCc4ccccc43)nn2)[C@H](C)[C@@H](O)[C@]1(C)O
MIC50 [1]: inactive | IC50 [2]: 147 nM | MIC50 [3]: 0.16 µg/mL | Ratio [4]: 10 | IC50 [5]: > 250000 nM | MIC50 ([6]; ATCC 27856, 18 h): 4 µg/mL (≈ 3.99 µM) | MIC50 [7]: 1.56 µg/mL (≈ 1.55 µM)

CC[C@H]1OC(=O)[C@H](C)[C@@H](O[C@H]2C[C@@](C)(OC)[C@@H](O)[C@H](C)O2)[C@H](C)[C@@H](O[C@@H]2O[C@H](C)C[C@H](N(C)C)[C@H]2O)[C@](C)(O)C[C@@H](C)CN(CCCCc2cn(CCc3c[nH]c4ccc(Cl)cc34)nn2)[C@H](C)[C@@H](O)[C@]1(C)O
MIC50 [1]: inactive | IC50 [2]: 880 nM | MIC50 [3]: 0.16 µg/mL | Ratio [4]: 5 | IC50 [5]: > 250000 nM | MIC50 ([6]; ATCC 27856, 18 h): 32 µg/mL (≈ 30.9 µM) | MIC50 [7]: 0.78 µg/mL (≈ 0.753 µM)

CC[C@H]1OC(=O)[C@H](C)[C@@H](O[C@H]2C[C@@](C)(OC)[C@@H](O)[C@H](C)O2)[C@H](C)[C@@H](O[C@@H]2O[C@H](C)C[C@H](N(C)C)[C@H]2O)[C@](C)(O)C[C@@H](C)CN(Cc2ccc(-c3cn(CCn4ccc5cc(F)ccc54)nn3)cc2)[C@H](C)[C@@H](O)[C@]1(C)O
MIC50 [1]: inactive | IC50 [2]: 463 nM | MIC50 [3]: 0.78 µg/mL | Ratio [4]: 2 | IC50 [5]: > 250000 nM | MIC50 ([6]; ATCC 27856, 18 h): 64 µg/mL (≈ 60.8 µM) | MIC50 [7]: 1.56 µg/mL (≈ 1.48 µM)

CN[C@H](CC(C)C)C(=O)N[C@H]1C(=O)N[C@@H](CC(N)=O)C(=O)N[C@H]2C(=O)N[C@H]3C(=O)N[C@H](C(=O)N[C@H](C(=O)O)c4cc(O)cc(O)c4-c4cc3ccc4O)[C@H](O)c3ccc(c(Cl)c3)Oc3cc2cc(c3O[C@@H]2O[C@H](CO)[C@@H](O)[C@H](O)[C@H]2O[C@H]2C[C@](C)(N)[C@H](O)[C@H](C)O2)Oc2ccc(cc2Cl)[C@H]1O [VANCOMYCIN]
MIC50 ([1]; ATCC 33591, 18 h): 4 µg/mL (≈ 2.76 µM) | MIC50 [3]: 1.56 µg/mL | Ratio [4]: 1 | MIC50 [7]: 1.56 µg/mL (≈ 1.08 µM)
